In one assay the test system is Nucleic Acid. Briefly: Inhibitory concentration against ethidium bromide binding to [poly(dA-dT)] [poly(dA-dT)]. It counts as nucleic-acid assay. The method, boiled down:
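Fluorometric ethidium displacement using poly[d(A-T)]. C50 is the micromolar ligand concentration that displaces 50% of previously bound ethidium. For intercalators it is inversely proportional to the ligand–DNA association constant.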

For the next assay, the system named is P388. Briefly: Inhibition of P388 leukemia cells growth in culture. The note with it: Mus musculus. The assay is classed as functional, cell-based. Put shortly:
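P388 leukemia cells in exponential growth were exposed to drug for 70 h. IC50 is the micromolar concentration that reduces cell growth to 50% of control values.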

Assay [1] relates to Mus musculus. Nature of the assay: Percentage increase in lifespan of P388 tumor-bearing mice compared with tumor-bearing controls at optimal dose of 150 mg/kg/day; NA = Not active. The assay is classed as functional, organism-based. The method, boiled down: (§1)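 Mice were inoculated ip with 10^6 P388 leukemia cells. Drug was given ip on days 1, 5 and 9 in 0.1 mL of 30% v/v EtOH-water, with dose in mg/kg/day. Optimal dose was determined, and ILS is the % lifespan increase over tumor-bearing controls at that dose.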

Assay [2] concerns Mus musculus. Briefly: Percentage increase in lifespan of P388 tumor-bearing mice compared with tumor-bearing controls at optimal dose of 65 mg/kg/day. It counts as functional.
In assay [3] the test system is Mus musculus. Briefly: Optimal dose required to inhibit P388 leukemia cells when administered intraperitoneally in mice. The assay is classed as functional. The method, boiled down: as §1
Assay [4] concerns Mus musculus. Briefly: Percentage increase in lifespan of P388 tumor-bearing mice compared with tumor-bearing controls at optimal dose of 65 mg/kg/day; NA= Not active. The assay is classed as functional, organism-based. Put shortly: as §1
The test system of assay [5] is Mus musculus. Nature of the assay: Percentage increase in lifespan of P388 tumor-bearing mice compared with tumor-bearing controls at optimal dose of 65 mg/kg/day; NA=Not active. The assay is classed as functional, organism-based. Put shortly:
as §1

Calls of active or inactive are those of the source. No cut-off for these calls is given here. A value given as a limit tells only on which side of the number the result lay.

One may read the IC50 as the concentration needed to halve the response being measured. Low values mean greater potency in that assay, high ones weaker potency in that assay. Turning to `CN(C)CCNC(=O)c1ccc([N+](=O)[O-])c2c(O)c3cnccc3nc12`, in the assay on Nucleic Acid, the C50 stood at 6.2 µM. In addition, in the assay with P388, half-maximal inhibition (IC50) was put at 1000 nM.
For `CN(C)CCn1c(=O)c2cccc3c(=O)c4ccncc4n(c1=O)c32` the same measures were 10.7 µM and over 40000 nM.
For `CN(C)CCNC(=O)c1cccc2c(O)c3cc([N+](=O)[O-])ccc3nc12` the same measures were 5.9 µM and 3500 nM.
As a reminder, the ILS is the gain in survival time of treated over control animals, in per cent. With `CN(C)CCNC(=O)c1cccc2c(O)c3cccnc3nc12`, the C50 in the assay with Nucleic Acid amounted to 27.7 µM. The ILS entry with Mus musculus [1] was “inactive”. The compound further yielded a half-inhibitory concentration (IC50) with P388 of 5500 nM.
With `CN(C)CCNC(=O)c1ccc([N+](=O)[O-])c2cc3cnccc3nc12`, the C50 in the assay with Nucleic Acid came out at 4.4 µM. The compound further yielded a half-inhibitory concentration (IC50) in the assay with P388 of 5000 nM.
In the assay on Nucleic Acid, `CN(C)CCNC(=O)c1cccc2c(O)c3ccncc3nc12` registered a C50 of 18.5 µM. This compound yielded a half-inhibitory concentration (IC50) in the assay on P388 of over 40000 nM.
In the case of `CN(C)CCNC(=O)c1ccc([N+](=O)[O-])c2c(O)c3cccnc3nc12`, in the assay with Nucleic Acid, the C50 turned out to be 10.4 µM. In the assay on Mus musculus [2], this compound displayed an ILS at 65 mg/kg/day of 31%. The OD with Mus musculus [3] came out at 65 mg/kg/day. Moreover, in the assay with P388, the IC50 is 18 nM.
Compound `C(=N/NC1=NCCN1)/c1cccc2cc3cccnc3nc12` registered a C50 in the assay with Nucleic Acid of 5 µM. In addition, the 50% inhibitory concentration (IC50) with P388 amounted to 12000 nM.
Compound `C(=N/NC1=NCCN1)/c1cccc2cc3ncccc3nc12` gave a C50 in the assay on Nucleic Acid of 5.4 µM. For the same compound, the ILS result with Mus musculus [4] was “inactive”. The compound further registered an OD in the assay on Mus musculus [3] of 45 mg/kg/day. Further, in the assay with P388, the IC50 turned out to be 3300 nM.
`CN(C)CCNC(=O)c1cc([N+](=O)[O-])cc2c(O)c3cccnc3nc12`: the C50 with Nucleic Acid was 11 µM. The same compound gave an IC50 with P388 of 1300 nM.
Take `CN(C)CCNC(=O)C1=CC=C([N+](=O)[O-])C2C(=O)c3ccccc3N=C12` (stereo unspecified): the C50 with Nucleic Acid worked out at 23 µM. For the same compound, the IC50 in the assay with P388 amounted to 550 nM.
`CN(C)CCNC(=O)c1ccc([N+](=O)[O-])c2cc3ncccc3nc12` gave a C50 with Nucleic Acid of 3.1 µM. The ILS result in the assay on Mus musculus [4] was “inactive”. Also, the OD with Mus musculus [3] stood at 45 mg/kg/day. Moreover, the IC50 in the assay with P388 was 85 nM.
In the case of `CN(C)CCNC(=O)c1cccc2c(=O)c3ccccc3[nH]c12`, the C50 in the assay with Nucleic Acid came to 15 µM. Also, the ILS entry in the assay on Mus musculus [1] was “inactive”. Further, half-maximal inhibition in the assay with P388 (IC50) was put at 1700 nM.
In turn, `Oc1c2cccnc2nc2c(/C=N\NC3=NCCN3)cccc12` yielded a C50 in the assay on Nucleic Acid of 4 µM. In addition, the half-maximal inhibitory concentration (IC50) in the assay with P388 was 22000 nM.
With `C(=N/NC1=NCCN1)/c1cccc2cc3cnccc3nc12`, in the assay on Nucleic Acid, the C50 was 6.6 µM. This compound also registered an IC50 in the assay on P388 of 12300 nM.
In the case of `CN(C)CCNC(=O)c1cccc2cc3ccccc3nc12`, the C50 with Nucleic Acid amounted to 5 µM. Moreover, the increase in lifespan (ILS) at 65 mg/kg/day with Mus musculus [2] amounted to 91%. The same compound gave an IC50 in the assay on P388 of 110 nM.
`C[N+](C)(C)CC(=O)N/N=C\c1cccc2c(O)c3cccnc3nc12` displayed a C50 in the assay on Nucleic Acid of 7.3 µM. This compound also came in with a concentration for half-maximal inhibition (IC50) in the assay on P388 of over 40000 nM.
For `C(=N/NC1=NCCN1)/c1cccc2cc3ccncc3nc12` the same measures were 5.9 µM and 25000 nM.
Take `CN(C)CCNC(=O)c1cccc2c(O)c3ccc([N+](=O)[O-])cc3nc12`: the C50 with Nucleic Acid is 4.1 µM. The ILS entry in the assay with Mus musculus [4] is “inactive”. In the assay on Mus musculus [3], this compound showed an OD of 65 mg/kg/day. The same compound returned an IC50 with P388 of 1200 nM.
For `CN(C)CCNC(=O)c1cc([N+](=O)[O-])cc2c(O)c3ccccc3nc12` the same measures were 4.5 µM, “inactive”, 45 mg/kg/day and 910 nM.
In the assay on Nucleic Acid, `CN(C)CCNC(=O)c1cccc2cc3cccnc3nc12` showed a C50 of 7.6 µM. In the assay with Mus musculus [5], the ILS result was “inactive”. Further, the IC50 in the assay with P388 worked out at 490 nM.
The compound `CN(C)CCNC(=O)c1cccc2c(O)c3cnccc3nc12` showed an IC50 in the assay on P388 of over 40000 nM.
Regarding `CN(C)CCNC(=O)c1ccc([N+](=O)[O-])c2cc3cccnc3nc12`, the C50 in the assay on Nucleic Acid amounted to 2.1 µM. The ILS entry in the assay on Mus musculus [4] is “inactive”. This compound also registered an OD in the assay on Mus musculus [3] of 20 mg/kg/day. Moreover, the midpoint of inhibition in the assay on P388, the IC50, lay at 150 nM.
`CN(C)CCNC(=O)c1cccc2cc3ncccc3nc12` yielded a C50 in the assay on Nucleic Acid of 11.1 µM. In the assay with Mus musculus [2], the ILS at 65 mg/kg/day was 48%. The compound also registered an IC50 in the assay with P388 of 4400 nM.
`CN(C)CCNC(=O)c1cccc2c(O)c3cccc([N+](=O)[O-])c3nc12` yielded a C50 in the assay with Nucleic Acid of 2.4 µM. In the assay with Mus musculus [2], this compound yielded an increase in lifespan (ILS) at 65 mg/kg/day of 65%. The same compound gave an OD in the assay on Mus musculus [3] of 45 mg/kg/day. Further, half-maximal inhibition in the assay with P388 (IC50) required 83 nM.
Compound `Oc1c2cccc(/C=N\NC3=NCCN3)c2nc2cccnc12` came in with a C50 with Nucleic Acid of 9.6 µM. This compound gave a half-inhibitory concentration (IC50) in the assay on P388 of over 40000 nM.
In the case of `CN(C)CCNC(=O)c1cccc2cc3ccncc3nc12`, the C50 with Nucleic Acid stood at 4.6 µM. Moreover, the 50% inhibitory concentration (IC50) in the assay on P388 was 8300 nM.
For `C[N+](C)(C)CC(=O)N/N=C\c1cccc2cc3cccnc3nc12`, in the assay on Nucleic Acid, the C50 turned out to be 11.1 µM. For the same compound, the ILS entry in the assay with Mus musculus [4] is “inactive”. Moreover, the OD in the assay with Mus musculus [3] amounted to 65 mg/kg/day. In addition, 1650 nM corresponded to half-maximal inhibition in the assay on P388 (IC50).
